# Screening results as filed in PubChem.
# p-CIP stab down = lowers stability of the mouse p/CIP coactivator protein | decrease of EGFP signal, % at 10 µM | Q05BA5 | F442A p/CIP-EGFP cells, EGFP fluorescence, 16 h | actives 0.01% (n = 290,000) | AID 1984;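 active = EGFP signal decrease of at least 30% at 10 µM or well 3 SD below plate mean, unless failing retest; inactive = the rest, including hits failing retest or dose response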
# CHT PAM = allosteric activators of human choline transporter CHT; CHT-expressing cells, membrane potential dye, choline EC20; active compounds read high; LV-AA mutant CHT in HEK293 cells; Q9GZV3; actives 0.49% (n = 310,000); B-score at 10 µM; AID 488977;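 active = initial fluorescence not abnormally high and integrated response B-score, plate-corrected, over 3 SD above library mean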
# Target sequence (Q9GZV3 whole entry, looked up): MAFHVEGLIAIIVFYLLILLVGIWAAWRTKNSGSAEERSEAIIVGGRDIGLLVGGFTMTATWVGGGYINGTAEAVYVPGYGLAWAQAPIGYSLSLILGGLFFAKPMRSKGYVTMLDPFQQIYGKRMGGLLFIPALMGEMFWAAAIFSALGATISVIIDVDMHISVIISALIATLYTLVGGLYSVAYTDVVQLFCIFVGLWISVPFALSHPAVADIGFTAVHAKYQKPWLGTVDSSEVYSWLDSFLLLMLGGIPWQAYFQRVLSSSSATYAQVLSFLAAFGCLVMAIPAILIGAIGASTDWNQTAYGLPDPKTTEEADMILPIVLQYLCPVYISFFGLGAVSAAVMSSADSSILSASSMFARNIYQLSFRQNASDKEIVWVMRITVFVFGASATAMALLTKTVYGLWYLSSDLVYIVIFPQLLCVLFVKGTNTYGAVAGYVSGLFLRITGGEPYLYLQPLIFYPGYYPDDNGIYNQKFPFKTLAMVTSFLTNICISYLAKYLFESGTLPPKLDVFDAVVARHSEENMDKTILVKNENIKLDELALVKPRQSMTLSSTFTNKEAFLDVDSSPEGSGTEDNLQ
# Pemphigus Ab inh = blocks pemphigus antibody binding to human desmoglein-3. binding (percent of control), % at 10 µM. P32926. DSG3-coupled beads, scFv-anti-DSG3-GFP binding, flow cytometry; active compounds read low. AID 588358. actives 0.48% (n = 310,000);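 active = binding more than 3 SD below its plate's average and above zero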;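 also: hits lower antibody fragment binding to DSG3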
# GPR7 antagonist = human neuropeptides B/W receptor 1 antagonism; GPR7-expressing cells, fluorescence antagonist assay; AID 1861; P48145; inhibition, % at 4.4 µM; actives 1.1% (n = 290,000); in the data active = inhibition above about 16%, passing the limit was not always enough;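 also: cells stimulated with the agonist NPW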
# T cell HTS = T cell immune modulators affecting CD8 T cell-vesicle binding. response (vesicle binding), % at 7 µM. actives 0.068% (n = 330,000). 2C CD8+ T cell-vesicle binding, flow cytometry; active compounds read low;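 active = response, share of CD8 T cells binding vesicles, and their 90th percentile fluorescence all below set limits, cut at about 80% in these data, passing the limit was not always enough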;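 also: values below 100% mean blocked vesicle binding to the CD8+ T cells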
#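 Incubation: binding step 1.5 h, 37 °C, antibody labelling 20 min, ice; system: murine 2C transgenic CD8+ T lymphocytes; technique: cytometric PE anti-B7-1 and Alexa647 anti-CD8 signals after 1% paraformaldehyde fixation; also added: QL9-charged Drosophila Ld/ICAM-1/B7-1 vesicles; control set: naked versus QL9-loaded vesicles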
# CHT block = inhibitors of human choline transporter CHT | Q9GZV3 | CHT-expressing cells, membrane potential dye, choline response; active compounds read low | B-score at 10 µM | actives 0.86% (n = 310,000) | AID 488975;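 active = B-score over 3 SD under the library average, and starting fluorescence ratio not unusually high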;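 also: choline stimulus applied at its EC90 after an EC20 pre-addition; B-score computed on integrated fluorescence ratio after choline addition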
# GPR7 antag cf = confirmation of human GPR7 antagonists. inhibition, % at 4.4 µM. actives 52% (n = 2,400). shares compounds with GPR7 antagonist. GPR7-expressing cells, calcium fluorescence antagonist mode; in the data active = inhibition above about 24%;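 also: stimulated with the GPR7 agonist NPW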
# MCHR1 antag = counter-screen for GPR7 antagonists: antagonists of human MCHR1; shares compounds with GPR7 antagonist; MCHR1-expressing cells, fluorescence antagonist assay; inhibition, % at 4.4 µM; actives 62% (n = 2,400); in the data active = inhibition above about 22%
# Numbers stand for hits; 0 = inactive; - = no result shown. An excerpt weighted towards active compounds, which were near 2.3% of everything screened.
SMILES,p-CIP stab down,CHT PAM,Pemphigus Ab inh,GPR7 antagonist,T cell HTS,CHT block,GPR7 antag cf,MCHR1 antag
CCn1c(CNC(=O)C2CCCCC2)cc2cc(C)ccc21,0,0,0,28,0,0,0,0
CN(CCO)C(=O)C(c1ccccc1)c1ccccc1,0,0,0,0,0,0,-,-
CC(C)NC(=O)CCc1nc2cccnc2n1-c1ccccc1,0,0,0,55.8,0,0,0,0
CCCCC(O)(CCCC)C(=O)NN(C(=O)OCC)c1ccccc1,0,0,0,31.7,0,0,34.9,27.0
CN(Cc1cccc(Cl)c1)C(=O)C1CCC(=O)N(C2CC2)C1 (centres undefined),0,0,0,22.5,0,0,0,0
CCC(c1nnnn1Cc1ccc(F)cc1)N1CCN(C2CCCCC2)CC1 (centres undefined),0,0,0,45.8,0,0,43.4,29.0
Cc1cccc(C)c1OCC(=O)Nc1ccc2c(c1)C(=O)NC2=O,0,0,0,32,0,0,27,29
Cc1ccc2c(=O)n3c(nc2c1)C(Cc1ccc(O)cc1)NC(=O)c1ccc(Cl)cc1-3 (centres undefined),-,-,-,-,0,-,-,-
COc1ccc(Cl)cc1NC(=O)CNc1ccccc1CN(C)C1CCCCC1,0,0,0,26.5,0,0,35.0,46.9
Cc1nc(-c2ccc(S(=O)(=O)N3CCOCC3)cc2)cs1,0,0,0,27,0,0,0,0
CC(C)Cn1cnc2c(c(-c3ccccc3)c(-c3ccccc3)n2Cc2ccco2)c1=N,0,0,0,0,0,0,-,-
CCCCCN(C(=O)CCC(=O)OC(C)C(=O)Nc1ccccc1C)c1c(N)n(CCCC)c(=O)[nH]c1=O (centres undefined),-,-,0,-,-,-,-,-
Cc1nn(CC(=O)Nc2ccc3c(c2)OCCO3)c(C)c1[N+](=O)[O-],-,-,0,-,0,-,-,-
O=C(NCCc1ccccc1)c1cc(S(=O)(=O)N2CCCC2)ccc1F,0,0,0,26,0,0,0,0
CC(C)NC1(C#N)CCN(Cc2ccccc2)CC1,-,-,0,-,-,-,-,-
CC(NC(=S)Nc1ccc(F)cc1)C(c1cccs1)N1CCOCC1 (centres undefined),0,0,0,22.9,0,0,0,0
CCOc1ccc(NC(=O)CN2C(=O)NC(CCc3ccccc3)C2=O)cc1OCC (centres undefined),-,-,0,-,0,-,-,-
COc1ccc(C2CC(c3cccc(OC)c3)n3nc(N)nc3N2)cc1 (centres undefined),0,0,0,39.3,0,0,0,0
COC(=O)CN1C(c2ccc(OC)cc2)=Nc2ccc(Cl)cc2C1c1ccccc1 (centres undefined),0,0,0,0,0,0,-,-
O=C(COC(=O)/C=C/c1cccc(F)c1)NCc1ccc2c(c1)OCO2,-,-,0,-,-,-,-,-
CCn1c(CCl)nc2cc(S(=O)(=O)N3CCOCC3)ccc21,-,-,-,-,0,-,-,-
Cc1nn(C)cc1/C=N\NC(=O)Cc1ccc([N+](=O)[O-])cc1,0,0,0,24,0,0,0,0
COc1ccc(NC(=O)CN(C)C(=O)c2cc(-c3ccco3)nc3ccccc23)cc1,-,0,0,-,0,0,-,-
CCOc1ccccc1/C=N/NC(=O)c1nnn(-c2nonc2N)c1CN1CCC(C)CC1,0,0,-,0,0,0,-,-
Cn1c(SCc2nc(-c3ccccc3)no2)nnc1-c1ccco1,0,0,-,0,0,0,-,-
COC(=O)c1ccc(COc2cccc3c2CCN(Cc2ccccc2)C3=O)o1,0,0,-,29,0,0,31,57
Fc1cc(Br)ccc1NC(=S)NCCc1ccccc1,0,0,0,38,0,0,0,35
N#CCOC(=O)[C@H](Cc1c[nH]c2ccccc12)NS(=O)(=O)c1ccc(Cl)cc1,0,0,0,43,0,0,49,33
CCOc1ccc2[nH]c(=O)c(C(c3nnnn3C3CCCCC3)N3CCN(CC)CC3)cc2c1 (centres undefined),0,0,0,0,0,0,-,-
O=C(Nc1ccc(Cl)cc1)N1CCCN(Cc2ccc(F)cc2)C1,0,0,0,87.7,0,0,43.2,41.8
